# Measured values as given in ChEMBL document CHEMBL1156889, “Synthesis and biological evaluation of (phenylpiperazinyl-propyl)arylsulfonamides as selective 5-HT(2A) receptor antagonists” (Bioorg Med Chem, 2010).
# How the values were obtained:
# [1] = molecular target: 5-hydroxytryptamine receptor 2A (Homo sapiens, UniProt P28223); assay: Displacement of [3H]ketanserin from human recombinant 5HT2A receptor expressed in avCHO-K1 cells; type: cell-based, CHO-K1
# Summary of the method: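 Used frozen membranes. [3H]ketanserin was at 1 nM, with mianserin defining nonspecific binding. Incubated 15 min at 37 °C in 50 mM Tris-HCl pH 7.4, then harvested on GF/C glass fiber filters presoaked in 0.05% Brij.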
# [2] = molecular target: 5-hydroxytryptamine receptor 7 (Homo sapiens, UniProt P34969); assay: Displacement of [3H]LSD from human recombinant 5HT7 receptor expressed in CHO cells; type: cell-based
# Sequence of 5-hydroxytryptamine receptor 7 (P34969 whole entry): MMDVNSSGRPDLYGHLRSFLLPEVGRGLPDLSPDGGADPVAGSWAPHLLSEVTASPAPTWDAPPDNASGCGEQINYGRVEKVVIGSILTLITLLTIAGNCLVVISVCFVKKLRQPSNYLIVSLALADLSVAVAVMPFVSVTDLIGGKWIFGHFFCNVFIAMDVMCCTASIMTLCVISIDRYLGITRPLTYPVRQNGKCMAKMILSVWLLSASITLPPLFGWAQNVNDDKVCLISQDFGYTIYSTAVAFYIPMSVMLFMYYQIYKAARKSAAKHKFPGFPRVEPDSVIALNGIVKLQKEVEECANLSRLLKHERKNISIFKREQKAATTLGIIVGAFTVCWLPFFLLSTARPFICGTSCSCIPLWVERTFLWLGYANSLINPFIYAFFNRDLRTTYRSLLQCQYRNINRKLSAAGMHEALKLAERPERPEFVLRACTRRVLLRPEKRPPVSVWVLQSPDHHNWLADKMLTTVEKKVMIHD
# Summary of the method: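 Membranes from stably transfected CHO cells. Reaction mix held 3 nM [3H]LSD and test compound in 50 mM Tris-HCl pH 7.4 with 10 mM MgCl2 and 0.5 mM EDTA, incubated 90 min at 27 °C. Stopped by rapid filtration on GF/C filters presoaked in 0.3% polyethylenimine, then scintillation counted. Methiothepin defined nonspecific binding. 7-8 concentrations were run in duplicate, and IC50 came from nonlinear regression of isotherms from three assays.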
# [3] = molecular target: T1, 5-hydroxytryptamine receptor 2C (Homo sapiens, UniProt P28335); assay: Displacement of [3H]mesulergine from human recombinant 5HT2C receptor expressed in CHO-K1 cells; type: cell-based
# T1 sequence (P28335 whole entry): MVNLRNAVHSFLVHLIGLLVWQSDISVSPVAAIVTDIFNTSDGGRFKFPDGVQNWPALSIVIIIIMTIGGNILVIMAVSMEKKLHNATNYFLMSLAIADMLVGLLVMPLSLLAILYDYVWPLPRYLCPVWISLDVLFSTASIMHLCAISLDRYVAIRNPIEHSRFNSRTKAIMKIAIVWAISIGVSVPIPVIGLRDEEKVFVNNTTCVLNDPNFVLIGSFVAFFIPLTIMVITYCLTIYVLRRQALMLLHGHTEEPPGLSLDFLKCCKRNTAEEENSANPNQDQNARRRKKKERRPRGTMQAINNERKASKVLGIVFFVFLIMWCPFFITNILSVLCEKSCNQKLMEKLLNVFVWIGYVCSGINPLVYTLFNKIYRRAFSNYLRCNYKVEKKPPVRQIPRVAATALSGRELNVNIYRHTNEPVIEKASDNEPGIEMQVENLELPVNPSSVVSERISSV
# Summary of the method: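 Frozen membranes from a stable cell line were incubated with 1 nM [3H]mesulergine and test compound in 50 mM Tris-HCl pH 7.7 containing 0.1% ascorbic acid and pargyline, 30 min at 37 °C. Mianserin defined nonspecific binding. Terminated by rapid filtration through GF/C filters presoaked in 1% BSA.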
# [4] = molecular target: Serotonin 2 receptors; 5-HT2a & 5-HT2c (Homo sapiens) (UniProt P28223+P28335); assay: Selectivity for human recombinant 5HT2A receptor over human recombinant 5HT2C receptor
# Sequence of Serotonin 2 receptors; 5-HT2a & 5-HT2c (Homo sapiens) (P28223 whole entry, looked up, one chain of several): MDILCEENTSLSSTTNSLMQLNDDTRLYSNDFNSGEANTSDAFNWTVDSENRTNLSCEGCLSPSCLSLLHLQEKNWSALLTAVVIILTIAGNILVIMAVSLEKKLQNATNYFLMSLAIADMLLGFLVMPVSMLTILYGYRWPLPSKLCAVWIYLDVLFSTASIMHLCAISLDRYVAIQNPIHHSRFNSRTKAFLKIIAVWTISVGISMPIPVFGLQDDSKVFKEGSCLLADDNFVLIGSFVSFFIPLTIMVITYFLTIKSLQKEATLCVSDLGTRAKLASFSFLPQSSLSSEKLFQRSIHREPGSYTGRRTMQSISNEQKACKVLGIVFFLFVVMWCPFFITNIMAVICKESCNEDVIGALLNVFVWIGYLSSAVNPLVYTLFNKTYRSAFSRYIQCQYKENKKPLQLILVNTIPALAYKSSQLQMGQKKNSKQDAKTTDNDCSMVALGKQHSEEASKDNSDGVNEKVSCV
# Homo sapiens = organism: Homo sapiens; assay: Selectivity for human recombinant 5HT2A receptor over human recombinant 5HT7 receptor
# Sequence of 5-hydroxytryptamine receptor 2A (P28223 whole entry): as the sequence (P28223 whole entry, looked up, one chain of several) above
SMILES,IC50 [1],IC50 [2],IC50 [3],Ratio IC50 [4],Ratio IC50 (Homo sapiens)
COc1ccc(S(=O)(=O)N(CCCN2CCN(c3ccccc3)CC2)CC2CCCCC2)cc1,9.4 nM,567 nM,79 nM,–,–
O=[N+]([O-])c1ccc(S(=O)(=O)N(CCCN2CCN(c3ccccc3)CC2)CC2CC2)cc1,180 nM,500 nM,1940 nM,–,–
O=S(=O)(c1cccc2cccnc12)N(CCCN1CCN(c2ccc(Cl)c(Cl)c2)CC1)CC1CCCCC1,7.7 nM,2300 nM,66.5 nM,–,–
COc1ccc(S(=O)(=O)N(CCCN2CCN(c3cccc(C(F)(F)F)c3)CC2)CC2CCCCC2)cc1,19.5 nM,678 nM,33 nM,–,–
COc1ccc(S(=O)(=O)N(CCCN2CCN(c3ccccc3)CC2)CC2CC2)cc1,136 nM,121 nM,691 nM,–,–
COc1ccc(S(=O)(=O)N(CCCN2CCN(c3ccccc3OC)CC2)CC2CC2)cc1,2210 nM,316 nM,1980 nM,–,–
O=S(=O)(c1cccc2cccnc12)N(CCCN1CCN(c2ccc(F)cc2)CC1)CC1CC1,8.3 nM,35.3 nM,4750 nM,–,–
O=S(=O)(c1ccc(F)cc1)N(CCCN1CCN(c2ccccc2)CC1)CC1CCCCC1,13.2 nM,110 nM,294 nM,–,–
O=S(=O)(c1cccc2cccnc12)N(CCCN1CCN(c2ccccc2)CC1)CC1CC1,292 nM,749 nM,2160 nM,–,–
O=S(=O)(c1cccc2cccnc12)N(CCCN1CCN(c2cccc(C(F)(F)F)c2)CC1)CC1CCCCC1,29.1 nM,160 nM,38.8 nM,–,–
O=[N+]([O-])c1ccc(S(=O)(=O)N(CCCN2CCN(c3ccccc3)CC2)CC2CCCCC2)cc1,4.2 nM,87 nM,45.7 nM,–,–
COc1ccccc1N1CCN(CCCN(CC2CCCCC2)S(=O)(=O)c2cccc3cccnc23)CC1,59.9 nM,24 nM,118 nM,–,–
COc1ccc(S(=O)(=O)N(CCCN2CCN(c3ccccc3OC)CC2)CC2CCCCC2)cc1,16.3 nM,172 nM,200 nM,–,–
COc1ccc(S(=O)(=O)N(CCCN2CCN(c3cccc(C(F)(F)F)c3)CC2)CC2CC2)cc1,726 nM,124 nM,1030 nM,–,–
O=S(=O)(c1ccc2ccccc2c1)N(CCCN1CCN(c2ccc(F)cc2)CC1)CC1CCCCC1,0.5 nM,1510 nM,24 nM,50,3000
O=S(=O)(c1ccc2ccccc2c1)N(CCCN1CCN(c2cccc(C(F)(F)F)c2)CC1)CC1CCCCC1,13.1 nM,888 nM,66 nM,–,–
O=S(=O)(c1ccc(F)cc1)N(CCCN1CCN(c2ccccc2)CC1)CC1CC1,142 nM,147 nM,1980 nM,–,–
COc1ccccc1N1CCN(CCCN(CC2CC2)S(=O)(=O)c2ccc3ccccc3c2)CC1,85.8 nM,188 nM,549 nM,–,–
O=S(=O)(c1cccc2cccnc12)N(CCCN1CCN(c2ccc(F)cc2)CC1)CC1CCCCC1,5.1 nM,442 nM,136 nM,–,–

SMILES,IC50 [1],IC50 [2],IC50 [3],Ratio IC50 [4],Ratio IC50 (Homo sapiens)
CC(CCN1CCN(c2cccc(C(F)(F)F)c2)CC1)NS(=O)(=O)c1ccc2ccccc2c1 (centres undefined),180 nM,363 nM,942 nM,–,–
O=S(=O)(c1ccc2ccccc2c1)N(CCCN1CCN(c2ccccc2)CC1)CC1CC1,35.9 nM,117 nM,479 nM,–,–
O=S(=O)(c1ccc2ccccc2c1)N(CCCN1CCN(c2ccccc2)CC1)CC1CCCCC1,0.7 nM,1240 nM,65 nM,100,1500
O=S(=O)(c1ccc(C(F)(F)F)cc1)N(CCCN1CCN(c2ccccc2)CC1)CC1CCCCC1,7.1 nM,456 nM,156 nM,–,–
CC(CCN1CCN(c2ccc(F)cc2)CC1)NS(=O)(=O)c1ccc2ccccc2c1 (centres undefined),6.2 nM,526 nM,90 nM,15,85
COc1ccccc1N1CCN(CCCN(CC2CCCCC2)S(=O)(=O)c2ccc3ccccc3c2)CC1,11.6 nM,500 nM,70 nM,–,–
O=S(=O)(c1cccc2cccnc12)N(CCCN1CCN(c2ccccc2)CC1)CC1CCCCC1,34.6 nM,419 nM,843 nM,–,–
O=S(=O)(c1cccc2ccccc12)N(CCCN1CCN(c2ccccc2)CC1)CC1CC1,171 nM,152 nM,1460 nM,–,–
COc1ccc(S(=O)(=O)N(CCCN2CCN(c3ccc(F)cc3)CC2)CC2CC2)cc1,72.5 nM,93 nM,723 nM,–,–
COc1ccc(S(=O)(=O)N(CCCN2CCN(c3ccc(F)cc3)CC2)CC2CCCCC2)cc1,3.4 nM,980 nM,40 nM,–,–
COc1ccccc1N1CCN(CCC(C)NS(=O)(=O)c2ccc3ccccc3c2)CC1 (centres undefined),664 nM,316 nM,539 nM,–,–
O=S(=O)(c1ccc(C(F)(F)F)cc1)N(CCCN1CCN(c2ccccc2)CC1)CC1CC1,70.8 nM,334 nM,565 nM,–,–
O=S(=O)(c1ccc2ccccc2c1)N(CCCN1CCN(c2ccc(F)cc2)CC1)CC1CC1,51 nM,49.6 nM,343 nM,–,–
CC(CCN1CCN(c2ccccc2)CC1)NS(=O)(=O)c1ccc2ccccc2c1 (centres undefined),12.7 nM,657 nM,200 nM,16,50
O=S(=O)(c1ccc2ccccc2c1)N(CCCN1CCN(c2cccc(C(F)(F)F)c2)CC1)CC1CC1,221 nM,342 nM,304 nM,–,–
O=S(=O)(c1cccc2cccnc12)N(CCCN1CCN(c2cccc(C(F)(F)F)c2)CC1)CC1CC1,75 nM,6.3 nM,694 nM,–,–
O=S(=O)(c1cccc2ccccc12)N(CCCN1CCN(c2ccccc2)CC1)CC1CCCCC1,2.6 nM,195 nM,50.7 nM,–,–
COc1ccccc1N1CCN(CCCN(CC2CC2)S(=O)(=O)c2cccc3cccnc23)CC1,561 nM,12.3 nM,8310 nM,–,–
